Screens as filed in PubChem.
hERG protect: compounds protecting human hERG from proarrhythmic drug block; Q12809; CHO-hERG, FluxOR thallium flux, dofetilide IC70 present; activation (rescue from dofetilide block), less the hit threshold, % at 10 µM; 310,000 compounds, 0.51% hits; AID 1511;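 active = activation above the mean of controls blocked by dofetilide plus 5 SD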;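 note: thallium influx through hERG after potassium depolarization seen as dye fluorescence rise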
KCNK9 inh: blocks the human KCNK9 two-pore domain potassium channel. 310,000 compounds, 1.2% hits. B-score at 10 µM. HEK293 KCNK9, FluxOR thallium flux fluorescence; active compounds read low. Q9NPC2;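 active = ratio B-score over 3 SD below the library mean, with starting fluorescence within 5 SD of its mean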;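 note: negative B-score means less thallium flux so channel inhibition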
KCNK3 block: human KCNK3 channel inhibition, primary screen | O14649 | CHO-KCNK3 thallium flux, FluxOR fluorescence; active compounds read low | B-score at 10 µM | 340,000 compounds, 0.84% hits | AID 602410;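 active = B-score under library mean minus 4 SD, starting fluorescence ratio at most library mean plus 5 SD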;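 note: more negative B-score means stronger inhibition of thallium flux through KCNK3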
KCNQ1 inh: blocks the human KCNQ1 potassium channel | B-score at 10 µM | AID 2642 | 310,000 compounds, 1.3% hits | P51787 | CHO-K1 KCNQ1, FluxOR thallium flux fluorescence; active compounds read high;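 active = compounds whose thallium flux B-score, printed positive for inhibition, exceeds three library SD while starting fluorescence stays within three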;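 note: channel opened by potassium depolarization with thallium stimulus after 20 min compound exposure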
KCC2 mod: KCC2 (human) Cl- transport modulation; Q9H2X9; KCC2 cells, thallium flux FluoZin-2 fluorescence; B-score of Tl+ flux slope (higher = more flux/activation; lower = inhibition) at 10 µM; 190,000 compounds, 2.2% hits; AID 1456;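 active = thallium flux slope and its plate-corrected score both differing from the plate sample mean at a set confidence after two filtering rounds, in either direction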;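 note: slope of fluorescence scaled to starting intensity during 10 to 20 s after thallium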
KCNQ1 act: human KCNQ1 channel potentiation or activation; 310,000 compounds, 0.35% hits; B-score at 10 µM; CHO-K1 KCNQ1, thallium flux FluxOR fluorescence; active compounds read high; P51787;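 active = fluorescence ratio B-score, a plate-corrected score, at least three library SD, with initial intensity B-score within 5 SD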
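Assay system: CHO-K1 cells stably expressing KCNQ1; Medium: assay buffer with matched DMSO; Also added: K+/Tl+ depolarizing stimulus; Dosing: single dose; Timing: dye 90 min, compound 20 min, room temperature; Measured by: kinetic FluxOR thallium fluorescence, 10-s 1-Hz baseline, 110-s post-stimulus read; Read-out: peak-minus-minimum fluorescence over initial fluorescence, negative-control normalized, B-scored.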
The depositor's hits bear a star; i = inactive; / = no result shown. Only some compounds are listed: those with a hit (about 4.1% of all), similar ones and a draw of the others.

SMILES	hERG protect	KCNK9 inh	KCNK3 block	KCNQ1 inh	KCC2 mod	KCNQ1 act
Cc1cccc(/C=C/C(=O)c2ccc([N+](=O)[O-])o2)c1	-17	i	i	8*	/	i
O=C(C[C@@H]1C/C=C\CC[C@@H](Cc2ccc(F)cc2)C(=O)OC[C@@H](Cc2ccccc2)NC1=O)NCCO	/	/	i	/	/	/
COc1ccccc1-c1cccc([C@@H]2C[C@H]3[C@H](CON3C)CN2S(=O)(=O)c2ccccc2C)c1	/	/	i	/	/	/
Cc1cc(C)c(CN2CCN(C(=O)Cn3cnc4c(NCc5ccccc5)ncnc43)CC2)c(C)c1	/	/	i	/	/	/
CCc1c(C)nc2cc(-c3ccc(OC)c(OC)c3)nn2c1NCC1CC1	-28	-6.7*	i	i	-0.29	i
CC(=O)N1CCc2cc(S(=O)(=O)N3c4ccccc4CC3C)ccc21 (centres undefined)	5.4*	i	i	i	0.94	i
Nc1ccccc1C(=O)NC(=O)Nc1ccc(Oc2ncc(Br)cn2)c(Cl)c1	/	/	i	/	/	/
O=C(COc1ccc(Br)cc1CNC1CCCCC1)NCCc1ccccc1	-14	i	i	8*	-1.6	i
CCC(=Cc1ccccc1OC)c1ccncc1	/	/	i	/	/	/
CNC(=S)Nc1sc2c(c1C(=O)OC)CCC2	11*	i	i	i	52*	16*
CC(C)C(c1nnnn1C(C)(C)C)N1CCC(Cc2ccccc2)CC1 (centres undefined)	-11	-7.9*	i	i	0.032	i
Cc1ccc(SC[C@H](Cc2ccccc2)N2CC[C@@H](NC(=O)OCc3ccccc3)CCC2=O)cc1	-15	i	/	i	/	i
CCC/C(C)=N/NC(=O)c1ccccc1O	-7	i	i	i	0.11	i
COc1ccc(-c2csc(NC(=S)NC(=O)c3cccs3)n2)cc1Br	8.6*	i	i	i	/	9*
CC(=O)NCCOC(=O)Nc1sc(=S)n(C)c1C	-8	i	i	8*	0.81	i
Cc1ccc(N2CC(C(=O)OCc3ccccc3F)CC2=O)cc1 (centres undefined)	-6	i	i	i	-1.5	i
O=C1CCCN1C(=O)CSc1ncnc2sccc12	/	/	i	/	/	/
NC(=O)c1cc(S(=O)(=O)Nc2cccc(Cl)c2)cs1	4.9*	i	i	i	/	i
COc1cc(/C=C2\C(=N)N3N=C(C)SC3=NC2=O)cc(OC)c1OCCOc1ccccc1C	-1	i	i	i	/	i
O=C(Nc1ccccc1)c1ccc(S(=O)(=O)N2CCCCC2)cc1	-1	i	i	i	1.2	i
CN1CCCC1CCNc1ccc2sc3ccccc3c(=O)c2c1 (centres undefined)	-25	-7.5*	i	i	/	i
COc1ccccc1NC(=O)Cc1noc(CSc2n[nH]c(N)n2)n1	-14	i	i	i	-0.072	i
Cc1ccc(S(=O)(=O)NCc2ccc(N3CCN(C(=O)OC(C)(C)C)CC3)cc2)cc1	-7	i	i	i	/	i
Cc1ccc(S(=O)(=O)NCc2ccc(C(=O)NCCN(Cc3ccccc3)C(C)C)cc2)cc1	-13	i	i	6*	0.19	i
CC1CCN(CCOCCOc2ccc(Cl)cc2Br)CC1	-9	i	i	6*	/	i
SMILES	hERG protect	KCNK9 inh	KCNK3 block	KCNQ1 inh	KCC2 mod	KCNQ1 act
CN1/C(=C\C=C(/C#N)C(=O)Nc2ccc(Cl)cc2)C(C)(C)c2ccccc21	-18	i	i	i	i	i
O=[N+]([O-])/C(Cl)=C(/NCCO)C(Cl)=C(Cl)Cl	/	/	i	/	/	/
CCOC(=O)c1ccc(NC(=O)N2CCN(Cc3cccc(F)c3)CC2)cc1	-14	i	i	i	-3*	i
O=C(c1ccc([N+](=O)[O-])cc1)N1CCN(C(=O)C2CCCCC2)CC1	1	i	i	i	/	i
Cc1ccc(NC(=O)c2ncn(CCCNCCCc3ccccc3)n2)cc1C	/	/	i	/	/	/
O=C(O/N=C1\CCS(=O)(=O)c2sccc21)C1CC1	5.0*	i	i	i	1.9	i
CCSc1nc(-c2ccccc2)c(C#N)c(=O)[nH]1	-10	i	i	i	/	i
CCc1cccc(C)c1NC(=O)CSc1n[nH]c(N)n1	/	/	i	/	/	/
c1ccc2c3c([nH]c2c1)C1(CCCCC1)NCC3	-4	i	i	i	-0.59	i
CCCCCCCC(=O)N/N=C(\C)c1ccc(O)cc1O	-16	i	i	i	0.46	i
CNc1ccc(Br)cc(C(=O)/C=C/c2ccc(OC)cc2OC)c1=O	-17	i	i	i	-1.1	i
Cc1ccc(/C=C2\Oc3c(ccc(O)c3CN3CCN(CCO)CC3)C2=O)cc1	-14	i	i	11*	i	i
CCOC(=O)c1sc(=NC(=O)c2cccc(C)c2)n(C)c1C	5.7*	i	i	i	1.8	i
N#Cc1ccc(NC(=O)c2cc(S(=O)(=O)N3CCOCC3)ccc2N2CCCC2)cc1	-15	i	i	i	/	i
CCC(NC(=O)c1cc(COc2cncc(Cl)c2)on1)c1ccncc1 (centres undefined)	-5	i	i	i	/	i
Cc1cc(C)n(-c2nnc(C)n2/N=C/c2ccccc2OCc2ccccc2Cl)n1	-20	-7.1*	i	i	2.7	i
Cc1ccc(S(=O)(=O)/N=C2/NC(=O)/C(=C/c3cc([N+](=O)[O-])ccc3O)S2)cc1	-10	i	i	i	/	i
C=CCSC1=N/C(=C\c2cc(OCC)c(OC(C)=O)c([N+](=O)[O-])c2)C(=O)S1	-17	i	i	9*	0.83	i
CCCCOC(=O)c1ccc(NC(=S)NC(=O)c2c(Cl)cnn2C)cc1	15*	i	i	i	28*	8*
CCSc1c([N+](=O)[O-])c(=O)n(-c2ccccc2)c2ccccc12	-6	i	i	i	/	i
Cc1ccc(/C=N/N(Cc2ccccc2)c2ccccc2)o1	-7	-6.8*	i	i	0.98	i
COc1ccc(-n2c(SCC(=O)Nc3ccc(C)cc3)nc(O)c(Cc3ccccc3)c2=O)cc1	-3	i	i	i	/	i
